In ChEMBL document CHEMBL4823286, “Synthesis and evaluation of novel 2,4-diaminopyrimidines bearing a sulfoxide moiety as anaplastic lymphoma kinase (ALK) inhibition agents” (Bioorg Med Chem Lett, 2021):

Assays:
BaF3 = experiment: Antiproliferative activity against mouse BaF3 cells overexpressing ALK assessed as inhibition of cell proliferation measured by CCK8 assay; type: functional, cell-based
In short: (§1)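 Cell proliferation inhibition; IC50 given as mean ± SD of three independent experiments.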

NCI-H2228 [1] = experiment: Antiproliferative activity against human NCI-H2228 cells assessed as inhibition of cell proliferation measured by CCK8 assay; type: functional, cell-based; in short: as §1
NCI-H2228 [2] = experiment: Induction of apoptosis in human NCI-H2228 cells assessed as late apoptotic cells at 25 nM measured after 24 hrs by Annexin V-FITC/PI staining based flow cytometry assay (reference value: 2.02%); type: functional
In short: (§2)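 After 24 h or 48 h exposure (5, 25, 50 nM; DMSO 0.01% control), NCI-H2228 cells were harvested, double-stained with Annexin V-FITC and PI and run on flow cytometry. Stage percentages quantified by software; three experiments, representative shown.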

NCI-H2228 [3] = experiment: Induction of apoptosis in human NCI-H2228 cells assessed as viable cells at 25 nM measured after 48 hrs by Annexin V-FITC/PI staining based flow cytometry assay (reference value: 95.3%); type: functional; conditions: read-out: Activity; in short: as §2
NCI-H2228 [4] = experiment: Induction of apoptosis in human NCI-H2228 cells assessed as necrotic cells at 25 nM measured after 24 hrs by Annexin V-FITC/PI staining based flow cytometry assay (reference value: 0.21%); type: functional; in short: as §2
NCI-H2228 [5] = experiment: Induction of apoptosis in human NCI-H2228 cells assessed as late apoptotic cells at 25 nM measured after 48 hrs by Annexin V-FITC/PI staining based flow cytometry assay (reference value: 0.23%); type: functional; in short: as §2
NCI-H2228 [6] = experiment: Induction of apoptosis in human NCI-H2228 cells assessed as viable cells at 25 nM measured after 24 hrs by Annexin V-FITC/PI staining based flow cytometry assay (reference value: 95.6%); type: functional; conditions: read-out: Activity; in short: as §2
NCI-H2228 [7] = experiment: Induction of apoptosis in human NCI-H2228 cells assessed as early apoptotic cells at 25 nM measured after 24 hrs by Annexin V-FITC/PI staining based flow cytometry assay (reference value: 2.18%); type: functional; in short: as §2
NCI-H2228 [8] = experiment: Induction of apoptosis in human NCI-H2228 cells assessed as early apoptotic cells at 25 nM measured after 48 hrs by Annexin V-FITC/PI staining based flow cytometry assay (reference value: 1.58%); type: functional; in short: as §2
NCI-H2228 [9] = experiment: Induction of apoptosis in human NCI-H2228 cells assessed as necrotic cells at 25 nM measured after 48 hrs by Annexin V-FITC/PI staining based flow cytometry assay (reference value: 2.88%); type: functional; in short: as §2

SMILES: CCC(=O)Nc1cc(Nc2ncc(Cl)c(Nc3ccc(F)cc3[S+]([O-])CC)n2)c(OC)cc1N(C)CCN(C)C (stereo unspecified)
- IC50 (BaF3): 47.2 nM
- IC50 (NCI-H2228 [1]): 48.1 nM

SMILES: COc1cc(N2CCC(N3CCN(C)CC3)CC2)ccc1Nc1ncc(Cl)c(Nc2ccccc2P(C)(C)=O)n1 [BRIGATINIB]
- Activity (NCI-H2228 [2]): 3.47%
- viability at 0.025 µM (NCI-H2228 [3]): 52%
- IC50 (BaF3): 8.49 nM
- Activity (NCI-H2228 [4]): 0.2%
- Activity (NCI-H2228 [5]): 31%
- IC50 (NCI-H2228 [1]): 31.2 nM
- viability at 0.025 µM (NCI-H2228 [6]): 81.9%
- Activity (NCI-H2228 [7]): 14.4%
- Activity (NCI-H2228 [8]): 12.7%
- Activity (NCI-H2228 [9]): 4.32%

SMILES: CC[S+]([O-])c1ccccc1Nc1nc(Nc2cc(N)c(N(C)CCN(C)C)cc2OC)ncc1Cl (stereo unspecified)
- IC50 (BaF3): 75 nM
- IC50 (NCI-H2228 [1]): 2630 nM

SMILES: CC[S+]([O-])c1cc(F)ccc1Nc1nc(Nc2ccc(N(C)C3CCN(C)CC3)cc2OC)ncc1Cl (stereo unspecified)
- IC50 (BaF3): 82 nM
- IC50 (NCI-H2228 [1]): 1440 nM

SMILES: CC[S+]([O-])c1cc(F)ccc1Nc1nc(Nc2ccc(N3CCN(C(C)=O)CC3)cc2OC)ncc1Cl (stereo unspecified)
- IC50 (BaF3): 85.7 nM
- IC50 (NCI-H2228 [1]): 704 nM

SMILES: CC[S+]([O-])c1ccccc1Nc1nc(Nc2ccc(N(C)CCN(C)C)cc2OC)ncc1Cl (stereo unspecified)
- IC50 (BaF3): 26.3 nM
- IC50 (NCI-H2228 [1]): 69.3 nM

SMILES: CC[S+]([O-])c1ccccc1Nc1nc(Nc2ccc(N3CCN(C)CC3)cc2OC)ncc1Cl (stereo unspecified)
- IC50 (BaF3): 13.1 nM
- IC50 (NCI-H2228 [1]): 35.2 nM

SMILES: CCC(=O)Nc1cc(Nc2ncc(Cl)c(Nc3ccccc3[S+]([O-])CC)n2)c(OC)cc1N(C)CCN(C)C (stereo unspecified)
- IC50 (BaF3): 35.4 nM
- IC50 (NCI-H2228 [1]): 55.4 nM

SMILES: CC[S+]([O-])c1cc(F)ccc1Nc1nc(Nc2ccc(N3CCN(C)CC3)cc2OC)ncc1Cl (stereo unspecified)
- IC50 (BaF3): 48.9 nM
- IC50 (NCI-H2228 [1]): 104 nM
